One block for each compound: values may come before it.
Assays:
D(1A) dopamine receptor [1] = biological target: T1, D(1A) dopamine receptor (Rattus norvegicus, UniProt P18901); experiment: In vitro binding affinity towards dDopamine receptor D1 by displacing [125I]FISCH radioligand in rat striatal homogenate
How it was run: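 Competition against 0.15-0.30 nM [125I]FISCH on rat striatal membranes, each competitor at 7-11 concentrations. Assay buffer 50 mM Tris pH 7.4 with NaCl, KCl, CaCl2 and MgCl2, 40-60 μg protein. Incubated 20 min at 37 °C with stirring, then vacuum-filtered on GF/B filters pretreated with 0.2% protamine sulfate and washed with cold Tris.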

Rattus norvegicus [2] = species on record: Rattus norvegicus; experiment: Selectivity ratio for biodistribution in brain and blood of rats after 15 minutes; Expressed as percent dose/gram ratio; type: ADME, organism-based; settings: 0.25 h
How it was run: (§1)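 After femoral iv injection of [125I]FISCH in saline into halothane-anesthetized male Sprague-Dawley rats, tissues were weighed and gamma-counted. Percent dose/gram was calculated against the diluted injected dose, and the ratio was taken from the percent dose/gram values.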

Rattus norvegicus [3] = species on record: Rattus norvegicus; experiment: Selectivity ratio for biodistribution in brain and blood of rats after 2 minutes; Expressed as percent dose/gram ratio; type: ADME, organism-based; how it was run: as §1
Rattus norvegicus [4] = species on record: Rattus norvegicus; experiment: Selectivity ratio for biodistribution in brain and blood of rats after 60 minutes; Expressed as percent dose/gram ratio; type: ADME, organism-based; settings: 1 h; how it was run: as §1
Rattus norvegicus [5] = experiment: In vivo biodistribution in rats after an intravenous injection at 60 min was determined in spleen; Expressed as percent dose/organ; type: ADME, organism-based; settings: 1 h
How it was run: (§2)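 [125I]FISCH in 0.2 mL saline was injected into the femoral vein of male Sprague-Dawley rats (225-300 g) under halothane. Rats were killed by cardiac excision at set times. Organs were weighed and gamma-counted against diluted aliquots of the dose. Blood and muscle totals assume 7% and 40% of body weight. Results are averages of six rats ± SD.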

Rattus norvegicus [6] = experiment: In vivo biodistribution in rats after an intravenous injection at 60 min was determined in thyroid; Expressed as percent dose/organ; type: ADME, organism-based, Thyroid gland; settings: 1 h; how it was run: as §2
Rattus norvegicus [7] = experiment: In vivo biodistribution in rats after an intravenous injection at 60 min was determined in lung; Expressed as percent dose/organ; type: ADME, organism-based; settings: 1 h; how it was run: as §2
Rattus norvegicus [8] = experiment: In vivo biodistribution in rats after an intravenous injection at 60 min was determined in skin; Expressed as percent dose/organ; type: ADME, organism-based; settings: 1 h; how it was run: as §2
Rattus norvegicus [9] = experiment: In vivo biodistribution in rats after an intravenous injection at 15 min was determined in heart; Expressed as percent dose/organ; type: ADME, organism-based; settings: 0.25 h; how it was run: as §2
Rattus norvegicus [10] = experiment: In vivo biodistribution in rats after an intravenous injection at 15 min was determined in liver; Expressed as percent dose/organ; type: ADME, organism-based; settings: 0.25 h; how it was run: as §2
Rattus norvegicus [11] = experiment: In vivo biodistribution in rats after an intravenous injection at 15 min was determined in lung; Expressed as percent dose/organ; type: ADME, organism-based; settings: 0.25 h; how it was run: as §2
Rattus norvegicus [12] = experiment: In vivo biodistribution in rats after an intravenous injection at 15 min was determined in muscle; Expressed as percent dose/organ; type: ADME, organism-based, Muscle tissue; settings: 0.25 h; how it was run: as §2
Rattus norvegicus [13] = experiment: In vivo biodistribution in rats after an intravenous injection at 15 min was determined in skin; Expressed as percent dose/organ; type: ADME, organism-based; settings: 0.25 h; how it was run: as §2
Rattus norvegicus [14] = experiment: In vivo biodistribution in rats after an intravenous injection at 15 min was determined in spleen; Expressed as percent dose/organ; type: ADME, organism-based; settings: 0.25 h; how it was run: as §2
Rattus norvegicus [15] = experiment: In vivo biodistribution in rats after an intravenous injection at 15 min was determined in thyroid; Expressed as percent dose/organ; type: ADME, organism-based, Thyroid gland; settings: 0.25 h; how it was run: as §2
Rattus norvegicus [16] = experiment: In vivo biodistribution in rats after an intravenous injection at 15 min was determined in kidney; Expressed as percent dose/organ; type: ADME, organism-based; settings: 0.25 h; how it was run: as §2
Rattus norvegicus [17] = experiment: In vivo biodistribution in rats after an intravenous injection at 2 min was determined in blood; Expressed as percent dose/organ; type: ADME, organism-based; how it was run: as §2
Rattus norvegicus [18] = experiment: In vivo biodistribution in rats after an intravenous injection at 2 min was determined in brain; Expressed as percent dose/organ; type: ADME, organism-based; how it was run: as §2
Rattus norvegicus [19] = experiment: In vivo biodistribution in rats after an intravenous injection at 2 min was determined in heart; Expressed as percent dose/organ; type: ADME, organism-based; how it was run: as §2
Rattus norvegicus [20] = experiment: In vivo biodistribution in rats after an intravenous injection at 2 min was determined in kidney; Expressed as percent dose/organ; type: ADME, organism-based; how it was run: as §2
Rattus norvegicus [21] = experiment: In vivo biodistribution in rats after an intravenous injection at 2 min was determined in liver; Expressed as percent dose/organ; type: ADME, organism-based; how it was run: as §2
Rattus norvegicus [22] = experiment: In vivo biodistribution in rats after an intravenous injection at 2 min was determined in lung; Expressed as percent dose/organ; type: ADME, organism-based; how it was run: as §2
Rattus norvegicus [23] = experiment: In vivo biodistribution in rats after an intravenous injection at 2 min was determined in muscle; Expressed as percent dose/organ; type: ADME, organism-based, Muscle tissue; how it was run: as §2
Rattus norvegicus [24] = experiment: In vivo biodistribution in rats after an intravenous injection at 2 min was determined in skin; Expressed as percent dose/organ; type: ADME, organism-based; how it was run: as §2
Rattus norvegicus [25] = experiment: In vivo biodistribution in rats after an intravenous injection at 2 min was determined in spleen; Expressed as percent dose/organ; type: ADME, organism-based; how it was run: as §2
Rattus norvegicus [26] = experiment: In vivo biodistribution in rats after an intravenous injection at 2 min was determined in thyroid; Expressed as percent dose/organ; type: ADME, organism-based, Thyroid gland; how it was run: as §2
Rattus norvegicus [27] = experiment: In vivo biodistribution in rats after an intravenous injection at 60 min was determined in heart; Expressed as percent dose/organ; type: ADME, organism-based; settings: 1 h; how it was run: as §2
Rattus norvegicus [28] = experiment: In vivo biodistribution in rats after an intravenous injection at 60 min was determined in kidney; Expressed as percent dose/organ; type: ADME, organism-based; settings: 1 h; how it was run: as §2
Rattus norvegicus [29] = experiment: In vivo biodistribution in rats after an intravenous injection at 60 min was determined in liver; Expressed as percent dose/organ; type: ADME, organism-based; settings: 1 h; how it was run: as §2
Rattus norvegicus [30] = experiment: In vivo biodistribution in rats after an intravenous injection at 60 min was determined in muscle; Expressed as percent dose/organ; type: ADME, organism-based, Muscle tissue; settings: 1 h; how it was run: as §2
Rattus norvegicus [31] = experiment: In vivo biodistribution in rats after an intravenous injection at 15 min was determined in blood; Expressed as percent dose/organ; type: ADME, organism-based; settings: 0.25 h; how it was run: as §2
Rattus norvegicus [32] = experiment: In vivo biodistribution in rats after an intravenous injection at 15 min was determined in brain; Expressed as percent dose/organ; type: ADME, organism-based; settings: 0.25 h; how it was run: as §2
D(1A) dopamine receptor [33] = biological target: T1, D(1A) dopamine receptor; experiment: In vitro binding affinity to the rat striatal homogenate
How it was run: (§3)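 Saturation binding of [125I]FISCH to male Sprague-Dawley rat (200-250 g) striatal membranes. Tissue homogenized in ice-cold 50 mM Tris-HCl pH 7.4, pelleted twice at 20000g. Assay buffer 50 mM Tris pH 7.4, 120 mM NaCl, 5 mM KCl, 2 mM CaCl2, 1 mM MgCl2, with 40-60 μg protein. Incubated 20 min at 37 °C with stirring, then filtered through protamine-treated GF/B filters. Specific binding gives […].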

Rattus norvegicus [34] = experiment: In vivo biodistribution in rats after an intravenous injection at 60 min was determined in blood; Expressed as percent dose/organ; type: ADME, organism-based; settings: 1 h; how it was run: as §2
Rattus norvegicus [35] = experiment: In vivo biodistribution in rats after an intravenous injection at 60 min was determined in brain; Expressed as percent dose/organ; type: ADME, organism-based; settings: 1 h; how it was run: as §2
D(1A) dopamine receptor [36] = biological target: T1, D(1A) dopamine receptor; experiment: In vitro binding affinity towards Dopamine receptor D1 by displacing [125I]FISCH radioligand in rat striatal homogenate
How it was run: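 Assay buffer 50 mM Tris pH 7.4 with NaCl, KCl, CaCl2 and MgCl2, 40-60 μg protein. Incubated 20 min at 37 °C with stirring, then vacuum-filtered on GF/B filters pretreated with 0.2% protamine sulfate and washed with cold Tris.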

D(1A) dopamine receptor [37] = biological target: T1, D(1A) dopamine receptor; experiment: (§4) In vitro binding affinity to the rat striatal homogenate.
Rattus norvegicus [38] = species on record: Rattus norvegicus; experiment: as §4; how it was run: as §3

T1 sequence (P18901 whole entry): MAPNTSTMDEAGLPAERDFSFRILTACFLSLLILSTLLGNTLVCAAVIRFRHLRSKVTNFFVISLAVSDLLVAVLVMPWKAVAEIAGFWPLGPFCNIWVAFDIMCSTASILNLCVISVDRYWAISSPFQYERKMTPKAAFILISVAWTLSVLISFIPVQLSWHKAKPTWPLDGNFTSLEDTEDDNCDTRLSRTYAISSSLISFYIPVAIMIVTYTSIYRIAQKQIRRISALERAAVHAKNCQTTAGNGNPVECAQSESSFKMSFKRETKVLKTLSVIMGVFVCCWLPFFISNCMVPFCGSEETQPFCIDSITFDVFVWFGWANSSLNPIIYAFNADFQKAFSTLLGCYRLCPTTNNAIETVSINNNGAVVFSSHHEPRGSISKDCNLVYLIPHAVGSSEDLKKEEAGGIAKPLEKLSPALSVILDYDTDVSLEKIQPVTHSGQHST

SMILES: CN1CCc2cc(Cl)c(O)cc2C(c2ccc(I)cc2)C1 (racemic)
Ki (D(1A) dopamine receptor [36]): 1.71 nM

SMILES: CN1CCc2ccc(O)cc2[C@@H](c2ccccc2)C1
Kd (D(1A) dopamine receptor [37]): 197 nM

Now from value to compound, other results behind:

Ki (D(1A) dopamine receptor [1]): > 3000 nM
SMILES: O=C(c1ccc(F)cc1)C1CCN(CCn2c(=O)[nH]c3ccccc3c2=O)CC1 [KETANSERIN]

Biodistribution (Rattus norvegicus [5]): 0.67%
Biodistribution (Rattus norvegicus [6]): 0.04%
Biodistribution (Rattus norvegicus [7]): 1.47%
Biodistribution (Rattus norvegicus [8]): 9.25%
Biodistribution (Rattus norvegicus [9]): 0.38%
Biodistribution (Rattus norvegicus [10]): 14.72%
Biodistribution (Rattus norvegicus [11]): 2.73%
Biodistribution (Rattus norvegicus [12]): 34.22%
Biodistribution (Rattus norvegicus [13]): 9.62%
Biodistribution (Rattus norvegicus [14]): 0.56%
Biodistribution (Rattus norvegicus [15]): 0.06%
Biodistribution (Rattus norvegicus [16]): 2.09%
Biodistribution (Rattus norvegicus [17]): 3.46%
Biodistribution (Rattus norvegicus [18]): 2.27%
Biodistribution (Rattus norvegicus [19]): 1.97%
Biodistribution (Rattus norvegicus [20]): 5.98%
Biodistribution (Rattus norvegicus [21]): 17.1%
Biodistribution (Rattus norvegicus [22]): 8.55%
Biodistribution (Rattus norvegicus [23]): 35.68%
Biodistribution (Rattus norvegicus [24]): 7.43%
Biodistribution (Rattus norvegicus [25]): 2.79%
Biodistribution (Rattus norvegicus [26]): 0.11%
Biodistribution (Rattus norvegicus [27]): 0.18%
Biodistribution (Rattus norvegicus [28]): 1.31%
Biodistribution (Rattus norvegicus [29]): 12.32%
Biodistribution (Rattus norvegicus [30]): 19.07%
Biodistribution (Rattus norvegicus [31]): 2.28%
Biodistribution (Rattus norvegicus [32]): 1.4%
Kd (D(1A) dopamine receptor [33]): 1.43 nM
Biodistribution (Rattus norvegicus [34]): 1.83%
Biodistribution (Rattus norvegicus [35]): 0.55%
SMILES: CN1CCc2cc(Cl)c(O)cc2C(c2ccc([125I])cc2)C1 (stereo not given)
Ratio (Rattus norvegicus [2]): 6.19%
Ratio (Rattus norvegicus [3]): 7.35%
Ratio (Rattus norvegicus [4]): 3.08%

Kd (Rattus norvegicus [38]): 0.36 nM
SMILES: CN1CCc2cc(Cl)c(O)cc2[C@@H](c2ccccc2)C1 [SCH-23390]

Ki (D(1A) dopamine receptor [36]): 13.4 nM
Kd (Rattus norvegicus [38]): 0.7 nM
SMILES: CN1CCc2cc(I)c(O)cc2[C@@H](c2ccccc2)C1 (racemic)
